# Measured values taken from PubChem BioAssay.
# Activity calls are given as the source filed them.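 Rule for the calls, unless noted: active = viability at or under a set limit in both replicates, limit being median viability minus 3 SD (cut at about 48% in these data, passing the limit was not always enough); inconclusive = at or under the limit in just one replicate; inactive = at or above the limit in both replicates.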
# Legend:
# [1] = HUVEC growth inhibition – cell-based, human, primary screen (AID 575;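 active = viability at or below 30% in both replicate assays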;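 note: 100% = median of untreated cell wells with 0.1% DMSO on each plate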); conditions: HUVEC proliferation, CellTiter-Glo luminescence, 72 h; at 10 µM; stronger effect = lower value
# Method in brief: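 System – primary HUVEC, no more than 12 passages · Medium – Low-serum (2% FBS) EBM, supplemented · Times – 72 h exposure, 37 °C, 5% CO2, 30 min RT equilibration · Measured by – luminescent ATP assay · Read-out – % viability relative to median vehicle-well signal on each plate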
# [2] = H69AR cell proliferation blockers – human, duplicate replicates, primary screen (AID 580); conditions: H69AR lung tumor cells viability, ATP luminescence, 72 h; at 10 µM; stronger effect = lower value;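 note: 100% = mean luminescence of untreated wells and 0% = no signal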
# [3] = MRP1 drug-resistance reversers in H69AR cells – cell-based, doxorubicin co-treatment, pilot screen (AID 601;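 active = viability loss from added drug above about 55%, and viability with drug at most 40%, in both replicates, limit read from the data, passing the limit was not always enough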); conditions: CellTiter-Glo, 72 h, at 10 µM; for differential viability (reversal): stronger effect = higher value
# [4] = yeast transport mutant growth inhibition pilot in 384-well plates, post-Golgi transport modulator project (AID 636; in the data active = inhibition above about 31%); conditions: absorbance 615 nm, about 18 h, stronger effect = higher value
# [5] = growth suppression of yeast trafficking mutant, preliminary HTS, modulators of trafficking downstream of Golgi apparatus project, 1536-format plate, OD 615 nm (AID 637; in the data active = inhibition above about 30%); conditions: yeast transport mutant growth, absorbance 615 nm, 18 h; stronger effect = higher value
# [6] = H69AR cells + 2 uM doxorubicin, measured here: viability with 2 uM doxorubicin, stronger effect = lower value
# [7] = H69AR cells, compound alone cytotoxicity
Compound,viability [1],viability [2],differential viability (reversal) ([3]; H69AR cells + 2 uM doxorubicin),"viability [3, 6]","viability [3, 7]",inhibition [4],inhibition [5]
CCS(=O)(=O)N1CCC(C(=O)N2CCOCC2)CC1,92.1% (inactive),98.5% (inactive),-1.11% (inactive),99.6%,98.5%,-0.52% (inactive),-0.16% (inactive)
COCc1[nH]nc2c1C(C1C=CCCC1)C(C#N)=C(N)O2 (configuration not stated),68.9% (inactive),94.6% (inactive),-4.19% (inactive),98.8%,94.6%,-2.5% (inactive),-1.11% (inactive)
Cc1cc(NC(=O)c2cc(-c3ccco3)on2)n(-c2ccccc2)n1,80.7% (inactive),106% (inactive),13% (inactive),92.6%,106%,-2.5% (inactive),1.9% (inactive)
N#CCc1nc(CSc2nc3ccccc3s2)cs1,99.1% (inactive),91.3% (inactive),8.82% (inactive),82.4%,91.3%,-1.04% (inactive),3.02% (inactive)
CC(=O)C1=C(C)NC(=O)NC1c1cccc(O)c1 (configuration not stated),99.8% (inactive),94.4% (inactive),8.07% (inactive),86.3%,94.4%,-2.93% (inactive),0.16% (inactive)
Cc1ccc(-c2ccc(=O)n(CCC(=O)NCCN3CCCCC3C)n2)cc1 (configuration not stated),94.9% (inactive),91.3% (inactive),1.11% (inactive),90.2%,91.3%,-4.27% (inactive),-5.56% (inactive)
CCOC(=O)C1CCCN(c2nc3ccccc3nc2C(C#N)C(=O)NCc2ccccc2)C1 (configuration not stated),80.6% (inactive),86.2% (inactive),0.385% (inactive),85.8%,86.2%,-3.95% (inactive),-1.27% (inactive)
CCN(CC(=O)Nc1c(C(=O)OC)[nH]c2ccccc12)c1ccc2c(c1)OCO2,67.8% (inactive),72% (inactive),-6.82% (inactive),78.8%,72%,-5.2% (inactive),-2.22% (inactive)
CCS(=O)(=O)N1CCCC(C(=O)NCCc2ccc(OC)c(OC)c2)C1 (configuration not stated),101% (inactive),104% (inactive),9.14% (inactive),94.5%,104%,1.07% (inactive),-0.95% (inactive)
CCn1cc(/C=C(/C#N)S(=O)(=O)c2ccccc2)cn1,110% (inactive),95.3% (inactive),9.54% (inactive),85.8%,95.3%,-7.24% (inactive),-4.6% (inactive)
CCc1ccc(NC(=O)c2cc(-c3ccco3)on2)cc1,75.1% (inactive),91.3% (inactive),-16.3% (inactive),108%,91.3%,-1.45% (inactive),-4.6% (inactive)
Cc1cc(C)n(Cc2nc3ccccc3n2C)n1,92.9% (inactive),99% (inactive),8.18% (inactive),90.9%,99%,0.52% (inactive),4.92% (inactive)
CCCC(=O)Nc1ccccc1NC(=O)CCC,108% (inactive),96% (inactive),7.25% (inactive),88.8%,96%,-2.24% (inactive),-2.38% (inactive)
CS(=O)(=O)N(CC(=O)N1CCN(c2cccc(Cl)c2)CC1)C1CCCCC1,80.6% (inactive),79.6% (inactive),-7.54% (inactive),87.1%,79.6%,-4.29% (inactive),-7.78% (inactive)
Cc1c(NC(=O)c2cnn3c2NC(c2ccco2)CC3C(F)(F)F)c(=O)n(-c2ccccc2)n1C (configuration not stated),81.5% (inactive),103% (inactive),15.8% (inactive),87%,103%,-2.47% (inactive),3.65% (inactive)
O=C(CCn1c(=O)c2sccc2n(CC(=O)NCc2ccco2)c1=O)NCc1ccccc1,93.6% (inactive),96.9% (inactive),4.46% (inactive),92.5%,96.9%,-0.65% (inactive),-1.59% (inactive)
COc1cccc(C(=O)Nc2cc(NC(=O)c3ccco3)ccc2OC)c1,69.1% (inactive),80.6% (inactive),2.75% (inactive),77.8%,80.6%,-3.64% (inactive),-2.22% (inactive)
CCc1ncc(C(O)c2cccc(OC)c2OC)n1C (configuration not stated),101% (inactive),98.7% (inactive),11.3% (inactive),87.3%,98.7%,-3.68% (inactive),4.13% (inactive)
Cc1cc(C(=O)Nc2cc(C)n(Cc3ccc(Cl)cc3)n2)no1,102% (inactive),94.5% (inactive),2.41% (inactive),92.1%,94.5%,1.97% (inactive),-6.51% (inactive)
Cc1ccc(S(=O)(=O)NCCCNC(=O)N2CCOCC2)cc1,100% (inactive),106% (inactive),13.5% (inactive),92.4%,106%,-1.05% (inactive),3.81% (inactive)
Cc1c(O)c(CN2CCCCC2)cc2c3c(c(=O)oc12)CCC3,103% (inactive),82.2% (inactive),-0.59% (inactive),82.8%,82.2%,-6.84% (inactive),5.08% (inactive)

Compound,viability [1],viability [2],differential viability (reversal) ([3]; H69AR cells + 2 uM doxorubicin),"viability [3, 6]","viability [3, 7]",inhibition [4],inhibition [5]
CN(C)C(CNc1nnnn1-c1ccccc1)c1ccco1 (configuration not stated),79.2% (inactive),77.4% (inactive),5% (inactive),72.4%,77.4%,-3.77% (inactive),1.11% (inactive)
Cc1ccccc1NS(=O)(=O)c1ccc(NC(=O)c2ccco2)cc1,90% (inactive),89.2% (inactive),-0.49% (inactive),89.7%,89.2%,-2.34% (inactive),-2.38% (inactive)
O=C(CSc1nc(-c2ccc(F)cc2)cs1)N1CCOCC1,122% (inactive),94.4% (inactive),19.2% (inactive),75.2%,94.4%,-0.92% (inactive),6.67% (inactive)
CC(=O)Nc1ccc(S(=O)(=O)N(CC(=O)O)Cc2ccccc2)cc1,93.7% (inactive),97.7% (inactive),-6.14% (inactive),104%,97.7%,-2.47% (inactive),7.14% (inactive)
Cc1c(C(=O)NCc2ccccn2)oc2ccccc12,99.6% (inactive),106% (inactive),25.7% (inactive),80.5%,106%,-0.92% (inactive),17.9% (inactive)
CCOc1ccc(N(CC(=O)NCc2cccc(OC)c2)S(=O)(=O)c2c(C)noc2C)cc1,93.4% (inactive),91.2% (inactive),-4.58% (inactive),95.8%,91.2%,0.27% (inactive),-2.86% (inactive)
COc1ccc(C2C3=C(OC(C)=O)c4ccccc4C3=Nc3c2c(=O)n(C)c(=O)n3C)cc1 (configuration not stated),65.4% (inactive),74.1% (inactive),0.425% (inactive),73.7%,74.1%,-4% (inactive),0.79% (inactive)
CC(=O)NC1=NC(=O)/C(=C/N2CCCCC2)S1,99.5% (inactive),95.9% (inactive),5.1% (inactive),90.8%,95.9%,-1.97% (inactive),-2.22% (inactive)
Cc1ccc(C2C(C#N)=C(N)Oc3cc4c(cc32)OCO4)cc1 (configuration not stated),48.4% (inactive),10.2% (active),-44.2% (inactive),54.4%,10.2%,-4.42% (inactive),1.27% (inactive)
Cc1nc(C)c(C(=O)C2=C(O)C(=O)N(CCCn3ccnc3)C2c2ccccc2)s1 (configuration not stated),94.5% (inactive),95% (inactive),0.995% (inactive),94.1%,95%,-0.13% (inactive),-2.54% (inactive)
NC(=O)c1cc(-c2ccccc2)nc(Oc2ccccc2)n1,108% (inactive),98.7% (inactive),3.71% (inactive),95%,98.7%,-8% (inactive),-0.63% (inactive)
CC(=O)c1cc(-c2ccccc2)n(CC(=O)N2CCC(N3CCCCC3)CC2)c1C,85.3% (inactive),82.7% (inactive),-2.33% (inactive),85.1%,82.7%,-2.73% (inactive),0.63% (inactive)
Cn1nc(-c2ccc(C(=O)NCC3CCCO3)cc2)c2ccccc2c1=O (configuration not stated),88.3% (inactive),84.7% (inactive),13.5% (inactive),71.2%,84.7%,-3.12% (inactive),7.14% (inactive)
COC(=O)Oc1c(Br)c(=O)oc2ccccc12,90.8% (inactive),83% (inactive),2.87% (inactive),80.1%,83%,-0.4% (inactive),-4.13% (inactive)
O=S1(=O)C=C(Sc2nc3ccccc3s2)c2ccccc21,9.16% (active),1.38% (active),0.39% (inactive),0.99%,1.38%,37.3% (active),55.6% (active)
O=C(Cc1cccs1)NCc1ccc(F)cc1,98% (inactive),99.6% (inactive),5.21% (inactive),94.4%,99.6%,-3.6% (inactive),3.33% (inactive)
CC1(C)NC(=O)N(CC(O)CN2CCCCC2)C1=O (configuration not stated),105% (inactive),93.1% (inactive),-2.85% (inactive),96%,93.1%,-3.73% (inactive),-4.92% (inactive)
Cc1ccc(N2CC(C(=O)Nc3ccc4c(c3)OCO4)CC2=O)cc1 (configuration not stated),101% (inactive),99.6% (inactive),12% (inactive),87.6%,99.6%,-3.25% (inactive),-0.79% (inactive)
O=S(=O)(c1ccc2c(c1)OCCO2)N(Cc1ccc(F)cc1)Cc1nnc(-c2cccs2)o1,81% (inactive),92.1% (inactive),8.63% (inactive),83.4%,92.1%,-3.38% (inactive),0.79% (inactive)
Cn1c(SCC(=O)Nc2cccc3ccccc23)nc(O)cc1=O,88.3% (inactive),89.7% (inactive),-5.66% (inactive),95.4%,89.7%,-4.67% (inactive),-0.79% (inactive)
